Reference: ChEMBL document CHEMBL4808182, “Discovery of the Soluble Guanylate Cyclase Activator Runcaciguat (BAY 1101042)” (J Med Chem, 2021)
One block for each molecule: values may come before it.

Assays:
[1] = molecular target: T1, Guanylate cyclase soluble subunit alpha-1 (Rattus norvegicus) (UniProt P19686); assay: Activation of recombinant rat sGC alpha1 subunit expressed in CHO cells assessed as induction of [32P-cGMP] formation using alpha-[32P-GTP] as substrate measured after 6 mins by luminescence assay; type: cell-based; conditions: filed as activator
T1 sequence (whole entry): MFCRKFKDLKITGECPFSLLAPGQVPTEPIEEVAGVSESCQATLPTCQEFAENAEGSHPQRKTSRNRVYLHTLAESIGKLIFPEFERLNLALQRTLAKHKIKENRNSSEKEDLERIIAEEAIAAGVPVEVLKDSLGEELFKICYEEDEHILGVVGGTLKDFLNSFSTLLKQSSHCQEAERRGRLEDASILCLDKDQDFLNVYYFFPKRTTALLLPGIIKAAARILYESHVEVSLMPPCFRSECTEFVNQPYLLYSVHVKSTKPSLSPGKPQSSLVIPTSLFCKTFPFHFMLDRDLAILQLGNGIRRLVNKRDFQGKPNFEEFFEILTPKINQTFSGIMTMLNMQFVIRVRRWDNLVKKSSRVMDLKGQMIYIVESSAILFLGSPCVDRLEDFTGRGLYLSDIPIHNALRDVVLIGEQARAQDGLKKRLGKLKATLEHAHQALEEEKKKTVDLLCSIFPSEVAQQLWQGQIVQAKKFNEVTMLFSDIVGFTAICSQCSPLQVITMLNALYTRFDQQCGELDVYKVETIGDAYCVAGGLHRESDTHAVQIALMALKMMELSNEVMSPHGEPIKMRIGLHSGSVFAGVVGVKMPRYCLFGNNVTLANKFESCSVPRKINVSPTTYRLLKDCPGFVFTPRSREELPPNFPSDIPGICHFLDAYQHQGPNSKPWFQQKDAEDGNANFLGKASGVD

[2] = molecular target: T1, Guanylate cyclase soluble subunit alpha-1 (Rattus norvegicus); assay: Activation of recombinant rat sGC alpha1 subunit expressed in CHO cells assessed as induction of [32P-cGMP] formation by measuring efficacy using alpha-[32P-GTP] as substrate measured after 6 mins by luminescence assay relative to control; type: cell-based
[3] = Activation of recombinant rat sGC expressed in CHO cells by luminescence assay; type: cell-based
How it was run: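 Stable CHO reporter cell line overexpressing rat sGC; cGMP formation read as luminescence. EC50 from concentration–response. MEC taken as lowest concentration giving at least threefold increase in basal luminescence.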

[4] = Clearance in Wistar rat at 0.3 mg/kg, iv measured up to 24 hrs by LC-MS analysis; type: ADME, organism-based; conditions: in vivo
How it was run: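 Rats dosed iv at 0.3 mg/kg; blood clearance determined.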

[5] = Plasma clearance in iv dosed cynomolgus monkey measured up to 24 hrs by LC-MS analysis; type: ADME, organism-based, Macaca fascicularis
[6] = Volume of distribution at steady state in iv dosed Beagle dog measured up to 24 hrs by LC-MS analysis; type: ADME, organism-based, Canis lupus familiaris; conditions: in vivo, read-out: Vdss
How it was run: (§1)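 Three animals per species and strain received an intravenous dose. Steady-state volume of distribution (L/kg) was derived from the blood concentration–time profile, alongside blood clearance and terminal half-life.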

[7] = Volume of distribution at steady state in iv dosed Wistar rat measured up to 24 hrs by LC-MS analysis; type: ADME, organism-based; conditions: in vivo, read-out: Vdss; how it was run: as §1
[8] = Oral bioavailability in Wistar rat measured up to 24 hrs by LC-MS analysis; type: ADME, organism-based; conditions: in vivo
[9] = Oral bioavailability in Beagle dog measured up to 24 hrs by LC-MS analysis; type: ADME, organism-based, Canis lupus familiaris; conditions: in vivo
[10] = Half life in iv dosed Beagle dog measured up to 24 hrs by LC-MS analysis; type: ADME, organism-based, Canis lupus familiaris; conditions: in vivo
[11] = Plasma clearance in iv dosed Beagle dog measured up to 24 hrs by LC-MS analysis; type: ADME, organism-based, Canis lupus familiaris
[12] = Half life in iv dosed Wistar rat measured up to 24 hrs by LC-MS analysis; type: ADME, organism-based; conditions: in vivo
[13] = Induction of CYP3A4 in human hepatocytes using phenacetin as substrate incubated for 60 mins by LC-MS/MS analysis; conditions: 1 h
[14] = molecular target: Cytochrome P450 3A4 (Homo sapiens, UniProt P08684); assay: Induction of CYP3A4 in human hepatocytes at > 10000 ng/ml using phenacetin as substrate incubated for 60 mins by LC-MS/MS analysis; type: ADME, cell-based, Hepatocyte; conditions: 1 h
Sequence of Cytochrome P450 3A4 (P08684 whole entry): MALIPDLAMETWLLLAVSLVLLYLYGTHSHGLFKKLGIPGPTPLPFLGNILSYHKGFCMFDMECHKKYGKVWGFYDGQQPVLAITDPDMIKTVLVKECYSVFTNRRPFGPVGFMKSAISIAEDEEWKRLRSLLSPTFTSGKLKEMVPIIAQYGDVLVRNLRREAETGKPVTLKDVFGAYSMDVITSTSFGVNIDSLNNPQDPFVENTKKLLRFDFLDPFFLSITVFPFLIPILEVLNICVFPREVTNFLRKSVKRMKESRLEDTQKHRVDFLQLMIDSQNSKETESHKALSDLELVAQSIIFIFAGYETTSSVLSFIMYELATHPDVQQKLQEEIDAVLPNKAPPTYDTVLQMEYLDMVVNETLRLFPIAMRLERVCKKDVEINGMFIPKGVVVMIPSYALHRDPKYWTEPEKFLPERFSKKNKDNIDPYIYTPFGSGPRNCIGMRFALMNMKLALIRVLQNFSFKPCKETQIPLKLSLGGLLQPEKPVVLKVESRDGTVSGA

[15] = molecular target: T2, Cytochrome P450 1A2 (Homo sapiens, UniProt P05177); assay: Induction of CYP1A2 in human hepatocytes at > 10000 ng/ml using phenacetin as substrate incubated for 60 mins by LC-MS/MS analysis; type: ADME, cell-based, Hepatocyte; conditions: 1 h
T2 sequence (P05177 whole entry): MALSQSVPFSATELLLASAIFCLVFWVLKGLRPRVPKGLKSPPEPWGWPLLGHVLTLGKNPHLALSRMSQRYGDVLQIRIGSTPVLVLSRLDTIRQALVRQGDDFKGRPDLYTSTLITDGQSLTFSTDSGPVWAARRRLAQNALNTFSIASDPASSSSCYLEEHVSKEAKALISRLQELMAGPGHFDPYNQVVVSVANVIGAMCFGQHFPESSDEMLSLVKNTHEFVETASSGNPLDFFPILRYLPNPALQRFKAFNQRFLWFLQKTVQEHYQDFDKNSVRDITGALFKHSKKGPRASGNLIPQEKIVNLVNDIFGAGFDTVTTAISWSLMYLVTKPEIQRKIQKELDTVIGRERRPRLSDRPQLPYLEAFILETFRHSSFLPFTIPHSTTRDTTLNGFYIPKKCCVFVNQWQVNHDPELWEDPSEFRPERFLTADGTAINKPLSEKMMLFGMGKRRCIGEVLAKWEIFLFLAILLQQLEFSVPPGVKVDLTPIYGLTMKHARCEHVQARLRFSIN

SMILES: Cc1c(CCC(=O)O)cccc1NC(=O)[C@H](c1ccc(Cl)cc1)C1CCCC1
- MEC [1]: 200 nM
- Efficacy [2]: 19%
- EC50 ([3]; CHO): 44 nM
- clearance [4]: 12.8 mL/min/kg

SMILES: O=C(O)[C@H]1Cc2cccc(NC(=O)[C@H](c3ccc(CN4N=C(c5ccccc5)OCC4=O)cc3)C3CCCC3)c2C1
- MEC [1]: 30 nM

SMILES: CC(C)C(CC(=O)O)c1ccc(Cl)c(NC(=O)[C@H](c2ccc(Cl)cc2)[C@@H](C)C(F)(F)F)c1 (stereo in doubt; 44b) [listing 1 of 2 here]
- MEC [1]: 3 nM
- Efficacy ([2]; filed as activator): 47%

SMILES: O=C(O)CCc1cccc(NC(=O)[C@@H](c2ccc(CN3N=C(c4ccccc4)OCC3=O)cc2)C2CCCC2)c1
- MEC [1]: 300 nM

SMILES: Cc1c(CCC(=O)O)cccc1NC(=O)[C@H](c1ccc(CN2N=C(c3ccccc3)OCC2=O)cc1)C(C)C
- MEC [1]: 30 nM

SMILES: Cc1c(CCC(=O)O)cccc1NC(=O)[C@H](c1ccc(Cn2nc(-c3ccccc3)ccc2=O)cc1)C1CCCC1
- MEC [1]: 1 nM

SMILES: Cc1c(CCC(=O)O)cccc1NC(=O)[C@H](c1ccc(CN2N=C(c3ccccc3)OCC2=O)cc1)C1CCCC1
- MEC [1]: 3 nM
- Activity [14]: Not Active
- Efficacy ([2]; filed as activator): 110%
- Activity [15]: Not Active
- EC50 ([3]; CHO): 27 nM

SMILES: CC(C)C(CC(=O)O)c1ccc(Cl)c(NC(=O)[C@H](c2ccc(Cl)cc2)[C@@H](C)C(F)(F)F)c1 (stereo in doubt; 44b) [listing 2 of 2 here]
- Activity [13]: < 29 nM
- EC50 ([3]; cho): 10 nM

SMILES: CC(C)C(CC(=O)O)c1ccc(Cl)c(NC(=O)[C@H](c2ccc(Cl)cc2)[C@@H](C)C(F)(F)F)c1 (stereo in doubt; 44a) [listing 1 of 2 here]
- Activity [13]: 10 nM
- EC50 ([3]; cho): 28 nM

SMILES: Cc1ccc(=O)n(Cc2ccc(C(C(=O)Nc3cccc(CCC(=O)O)c3C)C3CCCC3)cc2)n1 (racemic)
- MEC [1]: 30 nM

SMILES: O=C(N[C@@H](CO)c1ccccc1)C(c1ccc(Cn2nc(-c3ccccc3)c3ccccc3c2=O)cc1)C1CCCC1 (some centres undefined)
- MEC [1]: 100 nM

SMILES: CC(C)C(CC(=O)O)c1ccc(Cl)c(NC(=O)[C@H](c2ccc(Cl)cc2)[C@@H](C)C(F)(F)F)c1 (stereo in doubt; 44a) [listing 2 of 2 here]
- MEC [1]: 6.5 nM
- Efficacy ([2]; filed as activator): 58%

SMILES: Cc1c(C=C[C@H](c2ccc(CN3N=C(c4ccccc4)OCC3=O)cc2)C2CCCC2)cccc1CCC(=O)O (mixture of isomers)
- MEC [1]: 300 nM

Continued, values first:

- MEC [1]: 0.3 nM
- Efficacy [2]: 34%
SMILES: C[C@H]([C@H](C(=O)Nc1cc(CC2(C(=O)O)CC2)ccc1F)c1ccc(Cl)cc1)C(F)(F)F

- clearance [5]: 4 mL/min/kg
- Vd [6]: 3 L/kg
- Vd [7]: 1.5 L/kg
- MEC [1]: 0.3 nM
- bioavailability [8]: 84%
- bioavailability [9]: 57%
- half-life [10]: 11 h
- Efficacy ([2]; filed as activator): 63%
- clearance [11]: 25 mL/min/kg
- half-life [12]: 4.3 h
- clearance [4]: 7.67 mL/min/kg
SMILES: C[C@H]([C@H](C(=O)Nc1cc(CC2(C(=O)O)CC2)ccc1Cl)c1ccc(Cl)cc1)C(F)(F)F

- Activity [13]: 256 nM
- MEC [1]: 1 nM
- Efficacy [2]: 37%
- EC50 ([3]; CHO): 5 nM
SMILES: C[C@H]([C@H](C(=O)Nc1cc(C2(CC(=O)O)CCC2)ccc1Cl)c1ccc(Cl)cc1)C(F)(F)F

- MEC [1]: 3 nM
- Efficacy ([2]; filed as activator): 44%
SMILES: Cc1ccc(CC2(C(=O)O)CC2)cc1NC(=O)[C@H](c1ccc(Cl)cc1)[C@@H](C)C(F)(F)F

- MEC [1]: 20 nM
- Efficacy [2]: 4%
SMILES: C[C@H]([C@H](C(=O)Nc1cccc(CC2(C(=O)O)CC2)c1)c1ccc(Cl)cc1)C(F)(F)F

- MEC [1]: 100 nM
- Efficacy [2]: 19%
SMILES: C[C@H]([C@H](C(=O)Nc1cccc(CC2(C(=O)O)CC2)c1Cl)c1ccc(Cl)cc1)C(F)(F)F

- MEC [1]: 1000 nM
- Efficacy [2]: 18%
SMILES: Cc1c(CCC(=O)O)cccc1NC(=O)[C@H](c1ccc(Cl)cc1)[C@@H](C)C(F)(F)F
